# Results: ChEMBL document CHEMBL1132295, “Novel euglycemic and hypolipidemic agents. 4. Pyridyl- and quinolinyl-containing thiazolidinediones” (1999)
# Tested on: Mus musculus
# Assay: Compound was administered at a dose of 100 mg/kg/day to evaluate the percentage reduction in plasma triglyceride (TG) after 6 days of treatment in db/db mice via oral gavage; Not significant.
# Format: functional, organism-based
# Conditions: not given
# Outline: (§1)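 Male C57BL/KsJ-db/db mice, 8 weeks old, 4–6 per group, given compound orally once daily for 6 days; vehicle controls received 0.5% CMC (10 mL/kg); rosiglitazone 30 mg/kg as standard. On the last day, retro-orbital blood was taken 1 h post-dose. Plasma glucose and triglyceride were measured by kits. % reduction = [1 − (TT/OT)/(TC/OC)] × 100, using day-0 and control values; mean ± SE, ANOVA, P<0.05.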
row,SMILES,Reduction
1,O=C1NC(=O)/C(=C/c2ccc(OC[C@@H]3CCCN3c3ccc4ccccc4n3)cc2)S1,Not significant

# Tested on: Mus musculus
# Assay: Compound was administered at a dose of 30 mg/kg/day to evaluate the percentage reduction in plasma triglyceride (TG) after 14 days of treatment in ob/ob mice via oral gavage.
# Conditions: not given
row,SMILES,Reduction
1,Cl.O=C1NC(=O)/C(=C/c2ccc(OC[C@@H]3CCCN3c3ccccn3)cc2)S1,53%
2,O=C(O)/C=C\C(=O)O.O=C1NC(=O)/C(=C/c2ccc(OC[C@@H]3CCCN3c3ccccn3)cc2)S1,68.5%

# Tested on: Mus musculus
# Assay: Compound was administered at a dose of 3 mg/kg/day to evaluate the percentage reduction in plasma triglyceride (TG) after 14 days of treatment in ob/ob mice via oral gavage.
# Conditions: not given
row,SMILES,Reduction
1,Cl.O=C1NC(=O)/C(=C/c2ccc(OC[C@@H]3CCCN3c3ccccn3)cc2)S1,39.33%
2,O=C(O)/C=C\C(=O)O.O=C1NC(=O)/C(=C/c2ccc(OC[C@@H]3CCCN3c3ccccn3)cc2)S1,59%

# Tested on: Mus musculus
# Assay: Compound was administered at a dose of 20 mg/kg/day to evaluate the percentage reduction in plasma glucose(PG) after 14 days of treatment in db/db mice via oral gavage.
# Conditions: not given
row,SMILES,Reduction
1,O=C(O)/C=C\C(=O)O.O=C1NC(=O)C(Cc2ccc(OC[C@@H]3CCCN3c3ccccn3)cc2)S1 (stereo not given in full),41.25%

# Tested on: Mus musculus
# Assay: Compound was administered at a dose of 3 mg/kg/day to evaluate the percentage reduction in plasma glucose(PG) after 14 days of treatment in db/db mice via oral gavage.
# Conditions: not given
row,SMILES,Reduction
1,O=C1[N-]C(=O)C(Cc2ccc(OCC3CN(c4ccccn4)CCO3)cc2)S1.[Na+] (stereo not given),34.67%
2,Cl.O=C1NC(=O)/C(=C/c2ccc(OC[C@@H]3CCCN3c3ccccn3)cc2)S1,53.8%
3,O=C(O)/C=C\C(=O)O.O=C1NC(=O)/C(=C/c2ccc(OC[C@@H]3CCCN3c3ccccn3)cc2)S1,12.75%
4,CN(CCOc1ccc(CC2SC(=O)NC2=O)cc1)c1ccccn1 (stereo in doubt; form 1) [ROSIGLITAZONE],41.6%
5,O=C(O)/C=C\C(=O)O.O=C1NC(=O)C(Cc2ccc(OC[C@@H]3CCCN3c3ccccn3)cc2)S1 (stereo not given in full),8.5%

# Tested on: Mus musculus
# Assay: Compound was administered at a dose of 100 mg/kg/day to evaluate the percentage reduction in plasma glucose(PG) after 6 days of treatment in db/db mice via oral gavage; Not significant.
# Format: functional, organism-based
# Conditions: not given
# Outline: as §1
row,SMILES,Reduction
1,O=C1NC(=O)/C(=C/c2ccc(OCC3CCN(c4ccccn4)CC3)cc2)S1,Not significant

# Tested on: Mus musculus
# Assay: Compound was administered at a dose of 3 mg/kg/day to evaluate the percentage reduction in plasma glucose(PG) after 14 days of treatment in ob/ob mice via oral gavage.
# Conditions: not given
row,SMILES,Reduction
1,O=C1[N-]C(=O)C(Cc2ccc(OCC3CN(c4ccccn4)CCO3)cc2)S1.[Na+] (stereo not given),35.6%
2,Cl.O=C1NC(=O)/C(=C/c2ccc(OC[C@@H]3CCCN3c3ccccn3)cc2)S1,50.2%
3,O=C(O)/C=C\C(=O)O.O=C1NC(=O)/C(=C/c2ccc(OC[C@@H]3CCCN3c3ccccn3)cc2)S1,40.25%

# Tested on: Mus musculus
# Assay: Compound was administered at a dose of 1 mg/kg/day to evaluate the percentage reduction in plasma triglyceride (TG) after 14 days of treatment in ob/ob mice via oral gavage.
# Conditions: not given
row,SMILES,Reduction
1,Cl.O=C1NC(=O)/C(=C/c2ccc(OC[C@@H]3CCCN3c3ccccn3)cc2)S1,46.6%
2,O=C(O)/C=C\C(=O)O.O=C1NC(=O)/C(=C/c2ccc(OC[C@@H]3CCCN3c3ccccn3)cc2)S1,65.75%

# Tested on: Mus musculus
# Assay: Compound was administered at a dose of 10 mg/kg/day to evaluate the percentage reduction in plasma triglyceride (TG) after 14 days of treatment in ob/ob mice via oral gavage.
# Conditions: not given
row,SMILES,Reduction
1,Cl.O=C1NC(=O)/C(=C/c2ccc(OC[C@@H]3CCCN3c3ccccn3)cc2)S1,35%
2,O=C(O)/C=C\C(=O)O.O=C1NC(=O)/C(=C/c2ccc(OC[C@@H]3CCCN3c3ccccn3)cc2)S1,41.5%

# Tested on: Mus musculus
# Assay: Compound was administered at a dose of 3 mg/kg/day to evaluate the percentage reduction in plasma triglyceride (TG) after 14 days of treatment in db/db mice via oral gavage.
# Conditions: not given
row,SMILES,Reduction
1,O=C1[N-]C(=O)C(Cc2ccc(OCC3CN(c4ccccn4)CCO3)cc2)S1.[Na+] (stereo not given),39.25%
2,O=C(O)/C=C\C(=O)O.O=C1NC(=O)/C(=C/c2ccc(OC[C@@H]3CCCN3c3ccccn3)cc2)S1,75%
3,CN(CCOc1ccc(CC2SC(=O)NC2=O)cc1)c1ccccn1 (stereo in doubt; form 1) [ROSIGLITAZONE],47%
4,O=C(O)/C=C\C(=O)O.O=C1NC(=O)C(Cc2ccc(OC[C@@H]3CCCN3c3ccccn3)cc2)S1 (stereo not given in full),41.5%

# Tested on: Mus musculus
# Assay: Compound was administered at a dose of 30 mg/kg/day to evaluate the percentage reduction in plasma triglyceride (TG) after 6 days of treatment in db/db mice via oral gavage.
# Format: functional
# Conditions: not given
# Outline: as §1
row,SMILES,Reduction
1,Cc1cc(N2CCC[C@H]2COc2ccc(CC3SC(=O)NC3=O)cc2)nc2ccccc12.O=C(O)/C=C\C(=O)O (stereo not given in full),53%
2,O=C1[N-]C(=O)/C(=C/c2ccc(OC[C@@H]3CCCN3c3ccccn3)cc2)S1.[Na+],56%
3,O=C1NC(=O)C(Cc2ccc(OC[C@@H]3CCCN3c3ccc4ccccc4n3)cc2)S1 (stereo not given in full),49%
4,Cc1cc(N2CCC[C@H]2COc2ccc(CC3SC(=O)NC3=O)cc2)nc2ccccc12 (stereo not given in full),66.25%
5,O=C1[N-]C(=O)C(Cc2ccc(OCC3CN(c4ccccn4)CCO3)cc2)S1.[Na+] (stereo not given),56.75%
6,Cl.O=C1NC(=O)/C(=C/c2ccc(OC[C@@H]3CCCN3c3ccccn3)cc2)S1,31.7%
7,O=C(O)/C=C\C(=O)O.O=C1NC(=O)/C(=C/c2ccc(OC[C@@H]3CCCN3c3ccccn3)cc2)S1,66.4%
8,CN(CCOc1ccc(CC2SC(=O)NC2=O)cc1)c1ccccn1 (stereo in doubt; form 2) [ROSIGLITAZONE],40.21%
9,Cl.O=C1NC(=O)C(Cc2ccc(OC[C@@H]3CCCN3c3ccccn3)cc2)S1 (stereo not given in full),50.5%
10,O=C1[N-]C(=O)C(Cc2ccc(OC[C@@H]3CCCN3c3ccc4ccccc4n3)cc2)S1.[Na+] (stereo not given in full),24.75%
11,CN(CCOc1ccc(CC2SC(=O)NC2=O)cc1)c1ccccn1 (stereo in doubt; form 1) [ROSIGLITAZONE],41%
12,O=C(O)/C=C\C(=O)O.O=C1NC(=O)C(Cc2ccc(OC[C@@H]3CCCN3c3ccccn3)cc2)S1 (stereo not given in full),44.75%

# Tested on: Mus musculus
# Assay: Compound was administered at a dose of 10 mg/kg/day to evaluate the percentage reduction in plasma glucose(PG) after 14 days of treatment in ob/ob mice via oral gavage.
# Conditions: not given
row,SMILES,Reduction
1,O=C1[N-]C(=O)C(Cc2ccc(OCC3CN(c4ccccn4)CCO3)cc2)S1.[Na+] (stereo not given),39.8%
2,Cl.O=C1NC(=O)/C(=C/c2ccc(OC[C@@H]3CCCN3c3ccccn3)cc2)S1,42.4%
3,O=C(O)/C=C\C(=O)O.O=C1NC(=O)/C(=C/c2ccc(OC[C@@H]3CCCN3c3ccccn3)cc2)S1,69.25%

# Tested on: Mus musculus
# Assay: Compound was administered at a dose of 100 mg/kg/day to evaluate the percentage reduction in plasma glucose(PG) after 6 days of treatment in db/db mice via oral gavage.
# Format: functional
# Conditions: not given
# Outline: as §1
row,SMILES,Reduction
1,O=C1NC(=O)/C(=C/c2ccc(OC[C@@H]3CCCN3c3ccc4ccccc4n3)cc2)S1,63.75%

# Tested on: Mus musculus
# Assay: Compound was administered at a dose of 100 mg/kg/day to evaluate the percentage reduction in plasma triglyceride (TG) after 6 days of treatment in db/db mice via oral gavage.
# Format: functional
# Conditions: not given
# Outline: as §1
row,SMILES,Reduction
1,O=C1NC(=O)/C(=C/c2ccc(OCC3CCN(c4ccccn4)CC3)cc2)S1,27.33%

# Tested on: Mus musculus
# Assay: Compound was administered at a dose of 30 mg/kg/day to evaluate the percentage reduction in plasma glucose(PG) after 14 days of treatment in ob/ob mice via oral gavage.
# Conditions: not given
row,SMILES,Reduction
1,Cl.O=C1NC(=O)/C(=C/c2ccc(OC[C@@H]3CCCN3c3ccccn3)cc2)S1,37.2%
2,O=C(O)/C=C\C(=O)O.O=C1NC(=O)/C(=C/c2ccc(OC[C@@H]3CCCN3c3ccccn3)cc2)S1,73%

# Tested on: Mus musculus
# Assay: Percentage reduction in plasma glucose after 6 days p.o. dosing at 30 mg/kg in db/db mice.
# Format: functional
# Conditions: route oral
# Outline: as §1
row,SMILES,Reduction
1,O=C1[N-]C(=O)/C(=C/c2ccc(OC[C@@H]3CCCN3c3ccccn3)cc2)S1.[Na+],56.5%
2,O=C1NC(=O)C(Cc2ccc(OC[C@@H]3CCCN3c3ccc4ccccc4n3)cc2)S1 (stereo not given in full),72.25%
3,Cc1cc(N2CCC[C@H]2COc2ccc(CC3SC(=O)NC3=O)cc2)nc2ccccc12 (stereo not given in full),40.5%
4,O=C1[N-]C(=O)C(Cc2ccc(OCC3CN(c4ccccn4)CCO3)cc2)S1.[Na+] (stereo not given),63.5%
5,Cl.O=C1NC(=O)/C(=C/c2ccc(OC[C@@H]3CCCN3c3ccccn3)cc2)S1,70.8%
6,O=C(O)/C=C\C(=O)O.O=C1NC(=O)/C(=C/c2ccc(OC[C@@H]3CCCN3c3ccccn3)cc2)S1,63.6%
7,Cl.O=C1NC(=O)C(Cc2ccc(OC[C@@H]3CCCN3c3ccccn3)cc2)S1 (stereo not given in full),50.5%
8,O=C1[N-]C(=O)C(Cc2ccc(OC[C@@H]3CCCN3c3ccc4ccccc4n3)cc2)S1.[Na+] (stereo not given in full),61.5%
9,O=C(O)/C=C\C(=O)O.O=C1NC(=O)C(Cc2ccc(OC[C@@H]3CCCN3c3ccccn3)cc2)S1 (stereo not given in full),62.5%

# Same assay, conditions: route oral, 30 mg/kg
row,SMILES,Reduction
1,CN(CCOc1ccc(CC2SC(=O)NC2=O)cc1)c1ccccn1 (stereo in doubt; form 2) [ROSIGLITAZONE],35%
2,CN(CCOc1ccc(CC2SC(=O)NC2=O)cc1)c1ccccn1 (stereo in doubt; form 1) [ROSIGLITAZONE],64.6%

# Tested on: Mus musculus
# Assay: Compound was administered at a dose of 20 mg/kg/day to evaluate the percentage reduction in plasma triglyceride (TG) after 14 days of treatment in db/db mice via oral gavage.
# Conditions: not given
row,SMILES,Reduction
1,O=C(O)/C=C\C(=O)O.O=C1NC(=O)C(Cc2ccc(OC[C@@H]3CCCN3c3ccccn3)cc2)S1 (stereo not given in full),34.5%

# Tested on: Mus musculus
# Assay: Compound was administered at a dose of 1 mg/kg/day to evaluate the percentage reduction in plasma glucose(PG) after 14 days of treatment in ob/ob mice via oral gavage.
# Conditions: not given
row,SMILES,Reduction
1,O=C1[N-]C(=O)C(Cc2ccc(OCC3CN(c4ccccn4)CCO3)cc2)S1.[Na+] (stereo not given),30%
2,Cl.O=C1NC(=O)/C(=C/c2ccc(OC[C@@H]3CCCN3c3ccccn3)cc2)S1,18.8%
3,O=C(O)/C=C\C(=O)O.O=C1NC(=O)/C(=C/c2ccc(OC[C@@H]3CCCN3c3ccccn3)cc2)S1,52.4%

# Tested on: Mus musculus
# Assay: Compound was administered at a dose of 10 mg/kg/day to evaluate the percentage reduction in plasma triglyceride (TG) after 14 days of treatment in db/db mice via oral gavage.
# Conditions: not given
row,SMILES,Reduction
1,O=C1[N-]C(=O)C(Cc2ccc(OCC3CN(c4ccccn4)CCO3)cc2)S1.[Na+] (stereo not given),39%
2,Cl.O=C1NC(=O)/C(=C/c2ccc(OC[C@@H]3CCCN3c3ccccn3)cc2)S1,43.8%
3,O=C(O)/C=C\C(=O)O.O=C1NC(=O)/C(=C/c2ccc(OC[C@@H]3CCCN3c3ccccn3)cc2)S1,78.4%
4,CN(CCOc1ccc(CC2SC(=O)NC2=O)cc1)c1ccccn1 (stereo in doubt; form 1) [ROSIGLITAZONE],35.25%

# Tested on: Mus musculus
# Assay: Compound was administered at a dose of 10 mg/kg/day to evaluate the percentage reduction in plasma glucose(PG) after 14 days of treatment in db/db mice via oral gavage.
# Conditions: not given
row,SMILES,Reduction
1,O=C1[N-]C(=O)C(Cc2ccc(OCC3CN(c4ccccn4)CCO3)cc2)S1.[Na+] (stereo not given),66%
2,Cl.O=C1NC(=O)/C(=C/c2ccc(OC[C@@H]3CCCN3c3ccccn3)cc2)S1,61%
3,O=C(O)/C=C\C(=O)O.O=C1NC(=O)/C(=C/c2ccc(OC[C@@H]3CCCN3c3ccccn3)cc2)S1,49.6%
4,CN(CCOc1ccc(CC2SC(=O)NC2=O)cc1)c1ccccn1 (stereo in doubt; form 1) [ROSIGLITAZONE],47.25%
